OXTR potentiator = human OXTR potentiators, primary screen, fluorescence, CHO-OTR cells, Fluo-8 calcium; Fluo-8 calcium fluorescence, potentiator mode; 0% = oxytocin EC15, 100% = EC100; activation, % at 3 µM; Oxytocin receptor (Homo sapiens), P30559; actives 0.061% (n = 320,000);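 active means activation above that plate's cutoff, the mean activation of tested compounds plus 3 SD, cut at about 6.6% in these data, passing the limit was not always enough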
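assay system = CHO-OTR cells, human receptor | schedule = compound 6 min at room temperature before oxytocin, 100 s read | detection = Fluo-8 intracellular calcium fluorescence, ex 470-495, em 515-575 nm | evaluation = normalized max/min fluorescence ratio, % activation | control set = EC15 oxytocin alone as 0%, 75 nM oxytocin (EC100) as 100%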
TRPML3 agonist = human TRPML3 channel agonists, primary screen, cell-based, HEK293 TRPML3-YFP, Fluo-8 calcium fluorescence, 3 µM | Mucolipin-3 (Homo sapiens), Q8TDD5 | 100% = the carbachol control signal | activation, % at 3 µM | actives 0.29% (n = 220,000);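 active means activation above its plate's cutoff, the mean activation of the plate's test wells plus 3 SD, cut at about 12% in these data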
Target sequence (Q8TDD5 whole entry, looked up): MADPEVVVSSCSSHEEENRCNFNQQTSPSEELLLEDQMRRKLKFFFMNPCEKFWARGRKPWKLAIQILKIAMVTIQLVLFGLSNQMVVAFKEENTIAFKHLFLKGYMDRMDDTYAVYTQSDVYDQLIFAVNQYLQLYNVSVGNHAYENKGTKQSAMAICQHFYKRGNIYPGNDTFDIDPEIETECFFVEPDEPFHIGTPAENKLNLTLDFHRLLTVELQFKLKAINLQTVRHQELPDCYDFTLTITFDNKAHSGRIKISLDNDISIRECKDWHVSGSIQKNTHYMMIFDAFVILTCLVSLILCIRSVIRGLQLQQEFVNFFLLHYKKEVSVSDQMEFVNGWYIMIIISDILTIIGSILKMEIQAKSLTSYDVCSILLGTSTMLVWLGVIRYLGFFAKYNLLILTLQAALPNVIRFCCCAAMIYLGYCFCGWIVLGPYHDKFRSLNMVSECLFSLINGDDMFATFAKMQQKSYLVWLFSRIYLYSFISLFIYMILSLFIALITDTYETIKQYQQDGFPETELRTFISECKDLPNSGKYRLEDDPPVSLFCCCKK
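system = HEK293 cells stably carrying human TRPML3-YFP | doses = one concentration, 3 µM nominal, 0.3% DMSO | timing = dye loading 1 h 37 °C then 30 min ambient, 125 s read | detection = Fluo-8 calcium dye fluorescence, ex 470-495, em 515-575 nm | benchmarks = high control carbachol 87 µM, low control DMSO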
zfTRPN1 agonist = zebrafish TRPN1 channel agonists, primary screen, cell-based, HEK293, calcium fluorescence. transient receptor potential cation channel N1 (TRPN1/NompC), Danio rerio. HEK293 zebrafish TRPN1-YFP, Fluo-8 calcium fluorescence; 100% = response to 87 µM carbachol. activation, % at 3 µM. AID 1424, 2008. actives 0.18% (n = 220,000);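 active means activation above its plate's cutoff, the mean activation of test wells on that plate plus 3 SD, cut at about 19% in these data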
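System: zebrafish TRPN1-YFP in HEK293 cells / Dosing: 3 µM single point / Timing: dye loading 1 h at 37 °C, then 30 min room temperature / Signal: Fluo-8 calcium fluorescence, excitation 470-495 nm, emission 515-575 nm / Read-out basis: percent activation from peak over basal fluorescence ratio, control-normalized / Control set: high carbachol 87 µM, low DMSO alone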
OXTR agonist = human OXTR agonists, primary screen, fluorescence, CHO-OTR cells, Fluo-8 calcium; Oxytocin receptor (Homo sapiens), P30559; actives 0.32% (n = 320,000); Fluo-8 calcium fluorescence; normalized: DMSO 0%, oxytocin 100%; activation, % at 3 µM;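 active means activation above the mean of all tested compounds plus 3 SD, cutoff set per screening run, cut at about 20% in these data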;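 further: peak over basal fluorescence ratio from a 100 s FLIPR kinetic read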
V1R ag counter = agonists of human V1a receptor, primary screen, counter-screen for OXTR agonist project, fluorescence, CHO-V1R cells. Vasopressin V1a receptor (Homo sapiens), P37288. Fluo-8 calcium fluorescence, agonist mode; 0% DMSO, 100% 3 nM vasopressin. activation, % at 3 µM. actives 0.25% (n = 320,000). AID 2797, 2010;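 active means activation above the mean activation of all tested compounds plus 3 SD, per screening run, cut at about 20% in these data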;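 further: signal is peak over basal fluorescence ratio across a 100 second FLIPR read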
V1aR agonist cf = V1a receptor agonists, calcium signal, confirmation, Fluo-8 calcium fluorescence, CHO-V1R cells. agonist. activation, % at 3 µM. shares compounds with V1R ag counter. AID 434964, 2010. actives 20% (n = 180);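 active means average activation exceeds primary screen hit cutoff, cut at about 21% in these data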;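 further: peak over basal fluorescence ratio during a 100 s FLIPR read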
OXTR ag counter = human OXTR agonists, counter-screen for V1R agonist project, fluorescence, CHO-OTR cells, triplicate; shares compounds with V1R ag counter; Fluo-8 calcium fluorescence; activation, % at 3 µM; actives 10% (n = 180); AID 434969, 2010;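 active means mean activation over three repeats above the cutoff from the earlier oxytocin receptor agonist screen, cut at about 20% in these data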;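 further: peak over minimum fluorescence ratio within a 100 second FLIPR read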
Hits are given with their value; . = inactive; / = not tested or not shown. Most compounds without a hit are left out; they make up all but 0.55% or so of the library.

SMILES	OXTR potentiator	TRPML3 agonist	zfTRPN1 agonist	OXTR agonist	V1R ag counter	V1aR agonist cf	OXTR ag counter
CC(=O)Nc1cccc(N/C(N)=N/c2nc(C)cc(C)n2)c1	.	.	.	.	.	/	/
O=C(NCCCN1CCCCCC1)C1CC(=O)N(CCc2ccccc2)C1 (centres undefined)	.	.	.	.	.	/	/
CC(C)C(C(=O)Nc1ccncc1)c1ccc(Cl)cc1 (centres undefined)	.	/	/	.	27	.	.
CCCCN(CC)S(=O)(=O)c1ccc(C(=O)Nc2nnc(-c3cccs3)o2)cc1	.	.	.	.	26	.	.
O=C(NC1CCCC1)C(c1ccccn1)N(C(=O)c1csnn1)c1ccccc1 (centres undefined)	.	/	/	.	.	/	/
O=c1c(-c2nc3ccccc3s2)cccn1Cc1ccc(Cl)cc1	.	.	.	.	22	.	.
COc1ccc(N=C2NC(=O)S/C2=C\c2ccc(N(C)C)cc2)cc1	.	.	.	.	21	26	20
CC(NC(=O)Nc1ccc([N+](=O)[O-])cc1)C(c1ccccc1)N1CCOCC1 (centres undefined)	.	.	.	.	52	26	.
O=C(CCCC(=O)NCC1CCCO1)NCC1CCCO1 (centres undefined)	.	.	.	.	20	.	.
CCOC(=O)C(NC(=O)c1ccccc1)=C(C)C	.	.	.	.	.	/	/
Cc1ccc(CNC(=O)COc2ccc(S(=O)(=O)N3CCOCC3)cc2)cc1	.	/	/	.	.	/	/
O=C(COc1ccc(-c2nnco2)cc1)NCc1ccccc1Cl	.	.	.	.	.	/	/
CCNc1nc(Oc2ccc(C#N)cc2)cc(C(F)(F)F)n1	.	.	.	.	.	/	/
CCCCNC(=S)Nc1ccc2[nH]c(=O)[nH]c2c1	.	.	.	.	.	/	/
CCOC(=O)C(CC(=O)O)=C(c1ccccc1)c1ccccc1	.	/	/	.	21	.	.
Cc1ccc(NC(=O)CN2C(=O)N/C(=C/c3ccc(N4CCOCC4)cc3)C2=O)cc1	.	.	.	.	.	/	/
Cc1cc(C)n(-c2nc(Nc3ccccc3)nc(-n3nc(C)cc3C)n2)n1	.	.	.	.	.	/	/
C=CCn1c2ccccc2c2nn(C)c(=S)nc21	.	/	/	.	.	/	/
O=C(COc1ccc(-c2nnco2)cc1)Nc1ccc(C(F)(F)F)cc1	.	/	/	.	21	.	.
O=C(c1ccccc1NS(=O)(=O)c1ccc(Cl)cc1)N1CCc2ccccc21	.	.	.	.	21	.	.
COc1ccc(Cl)cc1C(=O)NNC(=S)NC(=O)c1cc(-c2ccccc2)nc2ccccc12	.	.	.	.	26	35	21
CCCCCCCCCCOC(=O)Cn1c(COc2ccccc2OC)[n+](C)c2ccccc21	.	/	/	.	56	.	.
CN(C)c1nc(-c2ccccc2)nnc1C(F)(F)F	.	.	.	.	.	/	/
Cc1ccccc1C(=O)NNC(=S)Nc1cccc(C(F)(F)F)c1	.	.	.	.	.	/	/
COc1cc(C)nc(N(Cc2ccccc2)S(=O)(=O)c2ccccc2)n1	.	.	.	.	.	/	/
SMILES	OXTR potentiator	TRPML3 agonist	zfTRPN1 agonist	OXTR agonist	V1R ag counter	V1aR agonist cf	OXTR ag counter
COc1ccc(OC)c2c1C(=O)c1ccccc1C2=O	.	.	.	.	23	33	21
Cc1cc(NCc2ccccc2)nc2ccccc12	.	.	.	.	32	.	.
CCOc1ccc(CONS(=O)(=O)c2ccc(NC(C)=O)cc2)cc1Cl	.	.	.	.	23	.	.
O=C(c1ccccc1)c1cc(Cl)ccc1N1C(=O)C=CC1=O	/	.	.	/	/	/	/
COC(=O)C(/C=N/OCc1ccc([N+](=O)[O-])cc1)NC(=O)c1ccccc1 (centres undefined)	.	.	.	.	25	.	.
c1cc2c3c(cccc3c1)NC1(CCC3(CC1)Nc1cccc4cccc(c14)N3)N2	.	.	.	.	32	.	.
Cc1ccc(NC(=O)c2ccc(OC(=S)N3CCOCC3)cc2)cc1	.	.	.	.	26	.	.
CC(NC(=O)Nc1ccc(Cl)c(Cl)c1)C(c1ccccc1)N1CCOCC1 (centres undefined)	.	.	.	.	44	25	.
O=C(NNC(=O)c1ccc[nH]1)c1cccc(C(F)(F)F)c1	.	/	/	.	.	/	/
Cn1c(=O)c2c(ncn2CC(=O)Nc2ccccc2N2CCOCC2)n(C)c1=O	.	.	.	.	.	/	/
C/C(Cl)=C/Cn1c(N2CCCC2)nc2c1c(=O)[nH]c(=O)n2C	.	/	/	.	.	/	/
COc1ccc(CCNCC(O)COc2ccc(OC)cc2C(C)(C)C)cc1 (centres undefined)	.	/	/	.	24	.	.
O=C(O)c1cccc(CSc2nc(-c3ccc(Cl)cc3)cc(C(F)(F)F)n2)c1	.	.	.	.	21	.	.
CCOc1ccc(CN2CCN(c3cc(C)nc4c5c(C)cc(C)nc5nn34)CC2)cc1	/	.	.	/	/	/	/
O=C(CSc1ncc(-c2ccc(F)cc2)n1Cc1ccco1)Nc1nccs1	.	.	.	.	29	.	.
Cc1ccc(C(C)NC(=S)NCc2ccc(F)cc2)c(C)c1 (centres undefined)	.	/	/	.	23	.	.
Cc1ccc(CONC(=O)c2cccc([N+](=O)[O-])c2)cc1	.	/	/	.	.	/	/
CCOC(=O)CSc1nc2c(c(=O)n1-c1ccc(OC)cc1)SCC2	.	.	.	.	.	/	/
CSc1ccc(/C=N/Nc2nc(C)cc(C)n2)cc1	.	.	.	.	.	/	/
O=C(c1ccc(Cl)cc1)N(Cc1ccc(Br)cc1)N1C(=O)CCC1=O	.	.	.	.	.	/	/
O=C(NC(=S)NCCc1ccccn1)c1ccco1	.	.	.	.	117	.	.
COC(=O)C1=C(C)N(Cc2ccccc2)C(=NCC(C)C)N[C@H]1c1cccc(C(F)(F)F)c1	.	/	/	.	.	/	/
CCCCN(CCCC)C(=O)c1cn(CC)c2cc(N3CCN(C)CC3)c(F)cc2c1=O	.	/	/	.	.	/	/
COc1ccc(C2=Nn3c(nnc3-c3ccccc3F)SC2)cc1OCC1CC1	.	/	/	.	.	/	/
